In ChEMBL document CHEMBL4368876, “Synthesis of d-(+)-camphor-based N-acylhydrazones and their antiviral activity” (Medchemcomm, 2018):

How the values were obtained:
[1] = system: Vaccinia virus; experiment: Antiviral activity against Vaccinia virus Copenhagen infected in African green monkey Vero cells assessed as inhibition of viral replication after 4 days by neural red dye-based spectrophotometric method; format: functional, organism-based, Orthopoxvirus vaccinia
[2] = system: Influenza A virus; experiment: Antiviral activity against Influenza A virus (A/Puerto Rico/8/34(H1N1)) infected in MDCK cells assessed as reduction in virus titer pretreated with cells for 1 hr followed by viral infection for 1 hr and subsequent unbound virion washout measured after 24 to 48 hrs by hemagglutination test; format: functional, organism-based, A/Puerto Rico/8/1934(H1N1)
Summary of the method: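 MDCK cells pre-incubated 1 h at 36 °C with compound in MEM containing 1 μg mL−1 trypsin, then infected with A/Puerto Rico/8/34 (H1N1), moi 0.01, for 1 h. Unbound virus washed off, then 24 h at 36 °C, 5% CO2. Supernatant titre read by hemagglutination after 48 h passage in MDCK, as % of untreated control. Triplicate wells; IC50 calculated.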

[3] = Cytotoxicity against MDCK cells assessed as reduction in cell viability after 48 hrs by MTT assay; format: cell-based, Canis lupus familiaris; conditions: dog
Summary of the method: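 MDCK cells were exposed to three-fold dilutions of compound in MEM (top 300–400 μg mL-1) for 48 h at 36 °C in 5% CO2, then washed twice with PBS. MTT ([…] in PBS) was added for 1 h and formazan was dissolved in DMSO. OD was read at 535 nm. Triplicate wells per concentration; CC50 was taken from OD versus concentration.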

[4] = Cytotoxicity against African green monkey Vero cells assessed as reduction in cell viability after 4 days by neural red dye-based spectrophotometric method; conditions: chlorocebus sabaeus
Summary of the method: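 Vero cell monolayers in DMEM with 2% fetal serum were given serial dilutions of compound, with no virus added. After 4 days the cells were stained with neutral red for 2 h, unbound dye was washed out and the cells were lysed. OD was read at 490 nm. CC50 in μM was derived from the OD data; three independent experiments, mean ± 95% confidence interval.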

[5] = system: Orthopoxvirus; experiment: Antiviral activity against Orthopoxvirus assessed as reduction in viral replication; format: functional, organism-based
[6] = Selectivity index, ratio of CC50 for African green monkey Vero cells to IC50 for Vaccinia virus Copenhagen infected in African green monkey Vero cells; format: toxicity; conditions: read-out: Ratio CC50/IC50
[7] = Selectivity index, ratio of CC50 for MDCK cells to IC50 for Influenza A virus (A/Puerto Rico/8/34(H1N1)) infected in MDCK cells; format: toxicity, cell-based; conditions: dog, read-out: Ratio CC50/IC50
[8] = Orthopoxvirus vaccinia, Copenhagen, Vero, 96 h, read-out: IC50
[9] = Influenza A virus, A/Puerto Rico/8/1934(H1N1), MDCK, read-out: IC50

| SMILES | IC50 ([1]; vero) | IC50 [2] | CC50 at 48 h [3] | CC50 at 96 h [4] | IC50 [5] | IC50 [1, 8] | IC50 [2, 9] | selectivity ratio [6] | selectivity ratio [7] |
| --- | --- | --- | --- | --- | --- | --- | --- | --- | --- |
| CC1(C)[C@@H]2CC[C@@]1(C)/C(=N/NC(=O)c1cccs1)C2 | Not Active | Not Active | 1030 µM | 362 µM | – | – | – | – | – |
| CC(=O)N/N=C1\C[C@H]2CC[C@]1(C)C2(C)C | Not Active | – | – | > 250 µM | – | – | – | – | – |
| CC1CCN(CC(=O)N[C@@H]2C[C@H]3CC[C@]2(C)C3(C)C)CC1 | – | – | – | – | 2.5 µM | – | – | – | – |
| CC1(C)[C@@H]2CC[C@@]1(C)/C(=N/NC(=O)c1ccc(Br)cc1)C2 | – | – | > 822 µM | 288 µM | – | 11.1 µM | 219 µM | 26 | 4 |
| CC1(C)[C@@H]2CC[C@@]1(C)/C(=N/NC(=O)c1ccccc1)C2 | – | – | > 1050 µM | 1430 µM | – | 5.1 µM | 201 µM | 280 | 5 |
| CC1(C)[C@@H]2CC[C@@]1(C)/C(=N/NC(=O)C(F)(F)F)C2 | Not Active | Not Active | > 1080 µM | > 250 µM | – | – | – | – | – |
| CC1(C)[C@@H]2CC[C@@]1(C)[C@H](OC(=O)CCN1CCOCC1)C2 | – | – | – | – | 3.5 µM | – | – | – | – |
| CC1(C)[C@@H]2CC[C@@]1(C)/C(=N/NC(=O)c1ccco1)C2 | – | – | 1090 µM | 285 µM | – | 38.7 µM | 325 µM | 7 | 3 |
| CCCC(=O)N/N=C1\C[C@H]2CC[C@]1(C)C2(C)C | – | – | > 1190 µM | 854 µM | – | 69.8 µM | 794 µM | 12 | 2 |
| CC12C=CC3(O1)C(C(=O)N1c4ccccc4SC13)C2C(=O)N/N=C1\C[C@H]2CC[C@]1(C)C2(C)C (mixture of isomers) | Not Active | – | 123 µM | 67.2 µM | – | – | 36 µM | – | 3 |
| CCN1CC23C=CC(O2)C(C(=O)N/N=C2\C[C@H]4CC[C@]2(C)C4(C)C)C3C1=O (mixture of isomers) | Not Active | Not Active | 775 µM | > 250 µM | – | – | – | – | – |
| CC12C=CC3(CN(Cc4ccccc4)C(=O)C3C1C(=O)N/N=C1\C[C@H]3CC[C@]1(C)C3(C)C)O2 (mixture of isomers) | Not Active | – | 227 µM | > 250 µM | – | – | > 72 µM | – | 3 |
| CC12C=CC3(O1)C(C(=O)N1CCCOC13)C2C(=O)N/N=C1\C[C@H]2CC[C@]1(C)C2(C)C (mixture of isomers) | Not Active | – | > 721 µM | > 250 µM | – | – | 481 µM | – | 2 |
| COCCN1CC23C=CC(O2)C(C(=O)N/N=C2\C[C@H]4CC[C@]2(C)C4(C)C)C3C1=O (mixture of isomers) | Not Active | Not Active | 719 µM | > 250 µM | – | – | – | – | – |
| CC12C=CC3(CN(c4ccccc4)C(=O)C3C1C(=O)N/N=C1\C[C@H]3CC[C@]1(C)C3(C)C)O2 (mixture of isomers) | – | – | 277 µM | 600 µM | – | 6.2 µM | 22 µM | 97 | 12 |
| CC12C=CC3(O1)C(C(=O)N1CCSC13)C2C(=O)N/N=C1\C[C@H]2CC[C@]1(C)C2(C)C (mixture of isomers) | Not Active | – | – | > 250 µM | – | – | – | – | – |
| NC12CC3CC(CC(C3)C1)C2 [AMANTADINE] | – | – | – | – | – | – | 64 µM | – | 4 |
| Nc1ccn(C[C@@H](CO)OCP(=O)(O)O)c(=O)n1 [CIDOFOVIR] | – | – | – | – | – | – | – | 12 | – |
| NC(=O)c1ncn([C@@H]2O[C@H](CO)[C@@H](O)[C@H]2O)n1 [RIBAVIRIN] | – | – | > 2130 µM | – | – | – | 30 µM | – | 71 |
| CC(N)C12CC3CC(CC(C3)C1)C2 (stereo not given) [RIMANTADINE] | – | – | – | – | – | – | 67 µM | – | 5 |
